Activity calls are given as the source filed them. No cut-off for these calls is given here.
Key:
[1] = test system: H9c2; assay: Cardioprotective activity against rat H9c2 cells assessed as reduction in H2O2-induced cell death at 20 uM incubated for 24 hrs followed by H2O2 stimulation and measured after 2 hrs by MTT assay; type: functional, cell-based
Summary of the method: (§1)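 Serum-starved H9c2 cells in DMEM/F12 with 10% FBS were seeded at 5×10^3 cells/well and attached overnight. They were pretreated 24 h with compound at 2.5, 5, 10 or 20 µM, then exposed to 250 µM H2O2 for 2 h. MTT (4 mg/mL) ran 4 h at 37 °C, formazan was dissolved in DMSO, and OD was read at 490 nm. Viability is % of untreated control, from three independent experiments, mean ± SD.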

[2] = biological target: T1, Nuclear factor erythroid 2-related factor 2 (Rattus norvegicus) (UniProt O54968); assay: Activation of Nrf2 in rat H9c2 cells assessed as induction of Nrf2 nuclear translocation at 10 uM incubated for 24 hrs followed by H2O2 stimulation and measured after 2 hrs by Western blot analysis; type: cell-based
T1 sequence (whole entry): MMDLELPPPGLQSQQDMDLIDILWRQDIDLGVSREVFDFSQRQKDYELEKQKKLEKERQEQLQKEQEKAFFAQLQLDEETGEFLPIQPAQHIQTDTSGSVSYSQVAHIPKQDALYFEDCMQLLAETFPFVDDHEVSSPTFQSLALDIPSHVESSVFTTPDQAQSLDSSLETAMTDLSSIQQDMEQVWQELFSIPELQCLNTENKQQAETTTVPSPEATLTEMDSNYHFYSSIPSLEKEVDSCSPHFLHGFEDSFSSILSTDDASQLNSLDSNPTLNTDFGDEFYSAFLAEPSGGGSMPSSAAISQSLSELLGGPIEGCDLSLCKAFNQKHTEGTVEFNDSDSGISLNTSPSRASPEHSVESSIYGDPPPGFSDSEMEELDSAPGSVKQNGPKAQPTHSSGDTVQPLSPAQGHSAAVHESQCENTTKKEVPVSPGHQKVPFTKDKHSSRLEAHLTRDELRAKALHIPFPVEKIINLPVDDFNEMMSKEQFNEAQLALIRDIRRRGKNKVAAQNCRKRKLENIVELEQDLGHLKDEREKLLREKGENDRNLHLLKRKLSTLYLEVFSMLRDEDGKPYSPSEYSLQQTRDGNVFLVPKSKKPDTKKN

[3] = biological target: T1, Nuclear factor erythroid 2-related factor 2 (Rattus norvegicus); assay: Activation of Nrf2 in rat H9c2 cells assessed as upregulation of NQO1 at 10 uM incubated for 24 hrs followed by H2O2 stimulation and measured after 2 hrs by Western blot analysis; type: cell-based
[4] = test system: H9c2; assay: Cardioprotective activity against rat H9c2 cells assessed as reduction in H2O2-induced cell death at 2.5 uM incubated for 24 hrs followed by H2O2 stimulation and measured after 2 hrs by MTT assay; type: functional, cell-based; summary of the method: as §1
[5] = test system: H9c2; assay: Cardioprotective activity against rat H9c2 cells assessed as reduction in H2O2-induced cell death at 10 uM incubated for 24 hrs followed by H2O2 stimulation and measured after 2 hrs by MTT assay; type: functional, cell-based; summary of the method: as §1
[6] = biological target: T1, Nuclear factor erythroid 2-related factor 2 (Rattus norvegicus); assay: Activation of Nrf2 in rat H9c2 cells assessed as upregulation of HO1 at 10 uM incubated for 24 hrs followed by H2O2 stimulation and measured after 2 hrs by Western blot analysis; type: cell-based
[7] = test system: H9c2; assay: Cardioprotective activity against rat H9c2 cells assessed as reduction in H2O2-induced LDH release at 20 uM incubated for 24 hrs followed by H2O2 stimulation and measured after 2 hrs by LDH release assay; type: functional, cell-based
Summary of the method: (§2)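 Cells were cultured in DMEM/F12 with 10% FBS and serum-starved, then pre-incubated 24 h with compound at 10 or 20 µM before 2 h with 250 µM H2O2. LDH release rate was measured with a cytotoxicity detection kit by absorbance at 490 nm. Three independent experiments, mean ± SD, one-way ANOVA with Tukey test.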

[8] = test system: H9c2; assay: Cardioprotective activity against rat H9c2 cells assessed as reduction in H2O2-induced LDH release at 10 uM incubated for 24 hrs followed by H2O2 stimulation and measured after 2 hrs by LDH release assay; type: functional, cell-based; summary of the method: as §2
[9] = test system: H9c2; assay: Cytotoxicity against rat H9c2 cells assessed as reduction in cell viability at 0.1 to 100 uM incubated for 24 hrs by MTT assay; type: cell-based; conditions: h9c2, 24 h
Summary of the method: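 H9c2 cells were seeded at 5×10^3 cells/well, attached overnight and given compound at 0.1, 1, 10 or 100 µM for 24 h, with 0.01% DMSO medium as control. Compounds were DMSO stocks diluted in medium. MTT (4 mg/mL, 4 h, 37 °C) was read at OD 490 nm after DMSO solubilisation. Viability is % of control, from three experiments.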

[10] = biological target: T1, Nuclear factor erythroid 2-related factor 2 (Rattus norvegicus); assay: Activation of Nrf2 in rat H9c2 cells assessed as upregulation of NQO1 incubated for 24 hrs followed by H2O2 stimulation and measured after 2 hrs by Western blot analysis; type: cell-based
[11] = biological target: T1, Nuclear factor erythroid 2-related factor 2 (Rattus norvegicus); assay: Activation of Nrf2 in rat H9c2 cells assessed as induction of Nrf2 nuclear translocation incubated for 24 hrs followed by H2O2 stimulation and measured after 2 hrs by Western blot analysis; type: cell-based
[12] = test system: H9c2; assay: Increase in H2O2-induced Nrf2 expression in rat H9c2 cells at 20 uM incubated for 24 hrs followed by H2O2 stimulation and measured after 2 hrs by Western blot analysis; type: functional, cell-based
Summary of the method: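 Pretreatment was 20 µM for 24 h, then 250 µM H2O2 for 2 h. Cytoplasmic and nuclear fractions were extracted for Western blot: 5% milk/TBS-0.1% Tween blocking 2 h, primary antibodies overnight at 4 °C, HRP anti-rabbit secondary (1:5000) 2 h. Signals were normalised to Lamin B1 (nuclear) or GAPDH (cytoplasmic), n=3, mean ± SD.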

[13] = test system: H9c2; assay: Inhibition of H2O2-induced ROS accumulation in rat H9c2 cells at 10 uM incubated for 24 hrs followed by H2O2 stimulation and measured after 2 hrs by DHE staining based fluorescence microscopy; type: functional, cell-based
Summary of the method: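 H9c2 cells at 2.5×10^5 cells/well attached overnight, were preincubated 24 h with 10 µM, then given H2O2 (250 µM) for 2 h. Dihydroethidium (5 µM) was loaded for 30 min at 37 °C. Ethidium fluorescence (ex 488/em […] nm) was imaged by fluorescence microscopy at 200×.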

[14] = test system: H9c2; assay: Cardioprotective activity against rat H9c2 cells assessed as reduction in H2O2-induced cell death at 5 uM incubated for 24 hrs followed by H2O2 stimulation and measured after 2 hrs by MTT assay; type: functional, cell-based; summary of the method: as §1
[15] = biological target: T1, Nuclear factor erythroid 2-related factor 2 (Rattus norvegicus); assay: Activation of Nrf2 in rat H9c2 cells assessed as upregulation of HO1 incubated for 24 hrs followed by H2O2 stimulation and measured after 2 hrs by Western blot analysis; type: cell-based

`COc1ccc2c(c1)C=NS(=O)(=O)O2` was tested, and the Activity [1] was “Active”.
For `CCN(CC)c1ccc2c(c1)OS(=O)(=O)N=C2`, the Activity [1] was “Active”.
In the case of `O=c1cc(-c2ccc(O)c(O)c2)oc2cc(O)cc(O)c12`, the Activity [2] is reported as “Active”, the Activity [3] is reported as “Active” and the Activity [4] is reported as “inactive”. The Activity [1] was “Active”, the Activity [5] was “Active” and the Activity [6] was “Active”.
With `CC(C)(C)c1cccc2c1OS(=O)(=O)N=C2` the Activity [1] was “inactive”.
In the case of `Cc1ccc2c(c1)C=NS(=O)(=O)O2`, the Activity [1] is reported as “Active”.
In the case of `COc1cccc2c1OS(=O)(=O)N=C2`, the Activity [1] is reported as “Active”.
In the case of `Cc1ccc2c(c1)OS(=O)(=O)N=C2`, the Activity [1] is reported as “Active”.
For `O=S1(=O)N=Cc2ccccc2O1`, the Activity [1] was “Active”.
In the case of `O=S1(=O)N=Cc2cc(Cl)ccc2O1`, the Activity [1] is reported as “Active”.
`O=S1(=O)N=Cc2c(F)cccc2O1` was tested, and the Activity [1] was “Active”.
In the case of `O=S1(=O)N=Cc2cc(Br)ccc2O1`, the Activity [7] is reported as “Active”, the Activity [8] is reported as “inactive” and the Activity [4] is reported as “inactive”. The Activity [1] was “Active”, the Activity [9] was “Non-Toxic” and the Activity [5] was “Active”.
For `O=S1(=O)N=Cc2cccc(Cl)c2O1`, the Activity [1] was “Active”.
With `O=S1(=O)N=Cc2ccc(Cl)cc2O1` the Activity [7] was “Active”, the Activity [10] was “Dose-dependent effect” and the Activity [2] was “Active”. The Activity [3] was “Active”, the Activity [11] was “Dose-dependent effect” and the Activity [8] was “Active”. For the same molecule, the Activity [12] was “Active”, the Activity [4] was “inactive” and the Activity [1] was “Active”. The Activity [9] was “Non-Toxic”, the inhibition [13] was “Active” and the Activity [14] was “Active”. For the same molecule, the Activity [5] was “Active”, the Activity [6] was “Active” and the Activity [15] was “Dose-dependent effect”.
`COc1ccc2c(c1)OS(=O)(=O)N=C2` was tested, and the Activity [1] was “Active”.
`O=S1(=O)N=Cc2cccc(F)c2O1` was tested, and the Activity [1] was “Active”.
`O=S1(=O)N=Cc2c(ccc3ccccc23)O1` was tested, and the Activity [1] was “Active”.
For `O=S1(=O)N=Cc2ccc(F)cc2O1`, the Activity [7] was “Active”, the Activity [8] was “inactive” and the Activity [4] was “inactive”. The Activity [1] was “Active”, the Activity [9] was “Non-Toxic” and the Activity [5] was “Active”.

Source: ChEMBL document CHEMBL4312000, “Discovery of coumarin-derived imino sulfonates as a novel class of potential cardioprotective agents” (Eur J Med Chem, 2019)
